What was measured:
[1] = Selectivity index, ratio of IC50 for human KB cells to IC50 for chloroquine-resistant Plasmodium falciparum Bre1; assay type: toxicity, cell-based; conditions: read-out: Ratio IC50
Method in brief: (§1)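 SI is the ratio of the KB-cell IC50 to the parasite [3H]hypoxanthine IC50 for the given strain. KB cells were grown in D-MEM with 10% FCS and antibiotics under 5% CO2 and plated at 650 cells/well. After 24 h they were treated with compounds in DMSO (0.5 nM to 10 µM; 1% DMSO final) for 72 h. MTS was then added for 3 h at 37 °C and A490 was read against controls. IC50 runs were done in separate duplicate.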

[2] = Selectivity index, ratio of IC50 for human KB cells to IC50 for chloroquine-sensitive Plasmodium falciparum 3D7; assay type: toxicity, cell-based; conditions: read-out: Ratio IC50; method in brief: as §1
[3] = Selectivity index, ratio of IC50 for human KB cells to IC50 for chloroquine-resistant Plasmodium falciparum W2; assay type: toxicity, cell-based; conditions: read-out: Ratio IC50; method in brief: as §1
Plasmodium falciparum [4] = test: Antiplasmodial activity against chloroquine-resistant Plasmodium falciparum W2 assessed as inhibition of [3H]hypoxanthine incorporation; assay type: functional, organism-based
Plasmodium falciparum [5] = test: Antiplasmodial activity against chloroquine-sensitive Plasmodium falciparum 3D7 assessed as inhibition of [3H]hypoxanthine incorporation; assay type: functional, organism-based
[6] = Selectivity index, ratio of IC50 for human KB cells to IC50 for chloroquine-resistant Plasmodium falciparum FCR3/Gambia; assay type: toxicity, cell-based; conditions: read-out: Ratio IC50; method in brief: as §1
[7] = Binding affinity to synthetic hematin by spectrophotometry
Method in brief: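 Monomeric hematin solution: hematin in 0.1 M NaOH with DMSO and 0.02 M sodium phosphate buffer (pH 6.0), made up with water. Drug and hematin were mixed at 10 molar ratios. Complex stoichiometry and dissociation constant Kd were determined by spectrophotometric methods.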

[8] = Dissociation constant, pKa by spectrophotometry; assay type: physicochemical
[9] = Inhibition of beta-hematin formation after 18 hrs; assay type: functional
Method in brief: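 Modified BHIA: 8 mM hemin in DMSO (0.4 µmol per tube) was mixed with compounds in DMSO or DMSO/MeOH (1:1) at 0–10 molar equivalents to hemin, in triplicate. Acetate buffer held pH 5, and water-only controls were run. Hematin was quantified after serial dilution in 0.1 M NaOH, by absorbance at 405 nm. IC50 was taken as the concentration inhibiting crystallization by 50%.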

Plasmodium falciparum [10] = test: Antiplasmodial activity against chloroquine-resistant Plasmodium falciparum Bre1 assessed as inhibition of [3H]hypoxanthine incorporation; assay type: functional, organism-based
Plasmodium falciparum [11] = test: Antiplasmodial activity against chloroquine-resistant Plasmodium falciparum FCR3/Gambia assessed as inhibition of [3H]hypoxanthine incorporation; assay type: functional, organism-based; conditions: FCR-3/Gambia
KB = test: Cytotoxicity against human KB cells after 72 hrs by MTS assay; assay type: cell-based
Method in brief: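 KB cells were grown in D-MEM with 10% fetal calf serum, penicillin, streptomycin and fungizone, under 5% CO2. They were seeded at 650 cells/well and dosed 24 h later with compounds in DMSO, from 0.5 nM upward; controls got DMSO (1% final). MTS was added for 3 h at 37 °C and absorbance read at 490 nm as % of control. IC50 came from separate duplicate experiments.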

Structure (SMILES)	selectivity ratio [1]	selectivity ratio [2]	selectivity ratio [3]	IC50 (Plasmodium falciparum [4]) [µM]	IC50 (Plasmodium falciparum [5]) [µM]	selectivity ratio [6]	Kd [7] [µM]	pKa [8]	IC50 [9] [µM]	IC50 (Plasmodium falciparum [10]) [µM]	IC50 (Plasmodium falciparum [11]) [µM]	IC50 (KB) [µM]
COc1ccc2nc3cc(Cl)ccc3c(NCCCCN)c2c1	2	8.9	2.4	0.25	0.067	2.4	8.1	9.1	1000	0.3	0.25	0.6
CCCCCCCNc1c2ccc(Cl)cc2nc2ccc(OC)cc12	0.05	0.04	0.02	27.2	18.1	0.06	5.4	7.5	1500	16.3	14.6	0.85
COc1ccc2nc3cc(Cl)ccc3c(NCCCCCCN)c2c1	4.1	5.4	3.9			3.5	4.4	9.2	400			0.7
NCCCCCCNc1c2ccccc2nc2ccccc12	1.8	0.7	1.3	0.6	1.13	2.2	4.6	9.86	300	0.43	0.36	0.79
COc1ccc2nc3cc(Cl)ccc3c(NCCCCCCNc3c4ccc(Cl)cc4nc4ccc(OC)cc34)c2c1	0.045		0.01	4.55	3.39	0.05	20	8.23	1300	1.11	1.01	0.05
NCCCCCCCC(=O)Nc1c2ccccc2nc2ccccc12	2	1.3	1.1	50	41.9	1.8		4.59	1100	26.7	28.6	52.9
CCN(CC)CCCC(C)Nc1ccnc2cc(Cl)ccc12 (stereo not drawn) [CHLOROQUINE]							5.4		900			22.5
COc1ccc2nc3cc(Cl)ccc3c(NCCN)c2c1	7	50	8	0.25	0.042	6	4.2	7.94	4600	0.28	0.33	2.07
NCCC(=O)NCCC(=O)Nc1c2ccccc2nc2ccccc12	2.8	1.5	2.9	20.9	40.9	3.4	4	4.53	1800	21.6	17.8	60.1
